Hsp70 activator – transcriptional activators of Hsp70; HeLa Hsp70 promoter luciferase reporter, luminescence; scaled: vehicle 0, proteasome-inhibitor control 100%; activation, % at 10 µM; hit rate 0.04% among 200,000; AID 1203;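 active = activation above the mean across all tested compounds plus 3 SD, cutoff set per campaign, cut at about 5.5% in these data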;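 also: 100% = MG132 at 30 µM as the positive control and 0% = DMSO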
HKDC1 inh – HKDC1 (human) hexokinase inhibition; inhibition, % at 20 µM; recombinant HKDC1, G6PDH/diaphorase resazurin coupled fluorescence; hit rate 0.16% among 340,000;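 active = inhibition above about 35% when tested at 20 µM, limit read from the data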;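 also: plate controls were DMSO wells with enzyme for no effect and DMSO wells lacking enzyme for full effect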
Target sequence (Q2TB90 whole entry, looked up): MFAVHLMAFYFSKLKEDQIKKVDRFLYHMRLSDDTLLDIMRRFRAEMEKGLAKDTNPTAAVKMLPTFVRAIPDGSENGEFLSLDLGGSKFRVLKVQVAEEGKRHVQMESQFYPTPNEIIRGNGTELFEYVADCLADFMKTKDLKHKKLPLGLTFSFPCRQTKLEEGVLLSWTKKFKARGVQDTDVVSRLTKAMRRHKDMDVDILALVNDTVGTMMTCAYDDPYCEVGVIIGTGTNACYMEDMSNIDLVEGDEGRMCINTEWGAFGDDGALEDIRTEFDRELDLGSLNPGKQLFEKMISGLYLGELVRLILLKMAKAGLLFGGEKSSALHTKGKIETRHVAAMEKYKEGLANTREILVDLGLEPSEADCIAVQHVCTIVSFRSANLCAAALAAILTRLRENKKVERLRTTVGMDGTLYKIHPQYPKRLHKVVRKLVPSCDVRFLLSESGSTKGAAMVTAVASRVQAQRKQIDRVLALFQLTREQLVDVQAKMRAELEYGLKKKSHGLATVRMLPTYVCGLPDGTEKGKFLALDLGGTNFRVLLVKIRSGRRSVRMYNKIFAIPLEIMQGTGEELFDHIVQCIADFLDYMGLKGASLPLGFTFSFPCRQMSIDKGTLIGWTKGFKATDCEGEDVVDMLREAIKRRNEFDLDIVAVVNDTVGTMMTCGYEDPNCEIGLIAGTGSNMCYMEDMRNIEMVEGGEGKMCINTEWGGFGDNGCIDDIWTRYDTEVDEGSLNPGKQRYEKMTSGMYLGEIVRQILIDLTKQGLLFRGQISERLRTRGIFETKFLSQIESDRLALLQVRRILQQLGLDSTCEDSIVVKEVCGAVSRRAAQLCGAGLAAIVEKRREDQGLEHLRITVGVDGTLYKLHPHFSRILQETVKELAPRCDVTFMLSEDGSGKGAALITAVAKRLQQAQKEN
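Assay system: recombinant HKDC1 hexokinase; detection: coupled resazurin fluorescence, excitation 525 nm, emission 613 nm; benchmarks: DMSO-plus-enzyme-mix negative control, buffer-substituted positive control; compound dosing: single 20 µM dose; schedule: 90 min at room temperature in dark; also added: glucose plus 1 mM ATP as hexokinase substrates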
HSF-1 act – increases HSF-1 driven luciferase reporter signal. NIH3T3-HGL HSF-1 luciferase reporter, MG132, 8 h; 100% = twice DMSO control signal. activation, % at 9 µM. hit rate 1.7% among 300,000;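 active = mean replicate activation of at least 50% with a set share of replicates each reaching 50%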;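 also: 0% = median of the neutral control wells and 100% = twice that signal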
HSF1 inh – HSF1 inhibition | NIH3T3-HGL HSE-luciferase, MG132-induced, luminescence 8 h; stronger effect = lower value | activity change, negative = inhibition, % at 7.5 µM (by protocol) | hit rate 0.77% among 300,000;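 active = more than half of replicate wells show activity change below -50%, luminescence cut by over half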;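 also: luciferase reports HSF-1 transcriptional activity via heat shock element; 0% = median of DMSO wells and -100% = zero luminescence signal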
HSP90 refold inh – blocks HSP90-mediated luciferase refolding in reticulocyte lysate; Rabbit reticulocyte lysate, luciferase refolding luminescence, 3 h; inhibition, % at 5.6 µM; hit rate 0.91% among 290,000;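 active = inhibition above the screen-wide mean plus 3 SD, computed separately per campaign, cut at about 16% in these data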;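 also: 0% = DMSO wells and 100% = 60 µM geldanamycin wells; inhibitors lower the luminescence because luciferase stays unfolded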
Tb hexokinase – blocks Trypanosoma brucei hexokinase 1 activity | recombinant TbHK1, G6PDH-coupled NADH A340 | hit rate 0.11% among 220,000 | inhibition, % at 10 µM | AID 1430;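 active = inhibition of 50% or more in the single-dose primary screen; inactive = inhibition below 50%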
Starred values were filed as active, the others as inactive; ? = inconclusive; · = not tested or not shown. Rows were chosen to be rich in hits. Some 3.1% of all compounds tested hit in one or more screens of this group.

SMILES | Hsp70 activator | HKDC1 inh | HSF-1 act | HSF1 inh | HSP90 refold inh | Tb hexokinase
N#Cc1ccc(CSc2nc(N)cc(N)n2)cc1 | · | -4 | 74* | 35 | -2 | ·
NC(=O)c1ccccc1NC(=O)Nc1cccc(Cl)c1Cl | 0 | -10 | 77* | 46 | 0 | 38
CS(=O)(=O)c1sc(C#N)c2c1C(=O)CC(c1ccccc1)C2 (centres undefined) | · | 30 | 89* | 72 | 0 | -7
Nn1cnnc1N/N=C/c1ccc(F)cc1 | · | -1 | 55* | 37 | -4 | ·
CC(=O)C1=C(O)C(=O)N(c2ccc(Br)cc2)C1c1ccccc1[N+](=O)[O-] (centres undefined) | · | -5 | -2 | 5 | -3 | ·
CCOC(=O)/C=C/C(=O)Nc1nccs1 | 0 | -15 | 53* | 33 | 4 | -15
S=C(c1ccc(-c2cccc(Cl)c2)o1)N1CCCCC1 | 0 | 10 | 73* | 38 | 0 | 7
Cc1ccc(C(=O)Nc2ccccc2C(=O)Nc2ccccn2)cc1Cl | · | 5 | 8 | 7 | -2 | ·
COC(=O)C1NN=C(C(=O)c2ccc(Cl)cc2)C1c1ccc(OC)cc1 (centres undefined) | -1 | -9 | 54* | 19 | 1 | 3
COc1ccc(C(=O)CC(=O)C(=O)NCCc2cccc(C)c2)cc1 | 0 | -17 | 70* | 39 | -5 | 24
COc1cc(/C=N/Nc2nc3ccccc3s2)ccc1OC(=O)c1ccccc1F | 0 | -2 | 85* | 66 | 5 | -25
CC(=O)c1sc(NCc2ccccc2)nc1C | · | -4 | 47 | 24 | 2 | ·
CC(C)(C)C(=O)Nc1ccc(C(=O)COC(=O)C2=COCCO2)cc1 | · | 6 | · | · | · | ·
CN(Cc1ccc(Cl)c(Cl)c1)C(=O)C1=CC=CN2CCS(=O)(=O)N=C12 | · | -5 | · | · | · | ·
CN1CCN(CC(=O)N2N=C(c3cccs3)CC2c2ccco2)CC1 (centres undefined) | 0 | -11 | -65 | -58* | 1 | -7
Cc1ccc(C(=O)N/C(=C\c2cn(C)c3ccccc23)C(=O)NCCCN2CCOCC2)cc1 | · | -5 | -1 | 0 | -4 | ·
Cc1cc(C)n(-c2ccc(NC(=O)C3CCCCN3C(=O)c3ccoc3C)cc2)n1 (centres undefined) | · | -2 | -77 | -70* | 1 | ·
COc1ccc(/C=N\n2nnc3ccccc32)cc1 | 0 | -6 | -37 | -39 | 29* | -9
CCCn1c(N2CCN(C(=O)Nc3ccccc3)CC2)nc2ccccc21 | 0 | -8 | 1 | 0 | 0 | 4
O=C(c1cc(-c2cccc(Cl)c2)on1)N1CCOCC1 | · | -5 | 29 | 15 | 0 | ·
COCCn1c(=S)[nH]c2cc(C(=O)NCCc3ccccc3)ccc2c1=O | · | 0 | -5 | -3 | 1 | ·
Cc1ccccc1-c1nc2sc3c(c2c(=O)o1)CCC3 | 0 | -4 | 10 | -1 | 1 | -8
Clc1ccc(COn2nnc3ccccc32)c(Cl)c1 | 0 | 1 | 86* | 53 | 5 | 0
COc1ccc(-n2nnc3c(=O)n(CC(=O)N4CCCc5ccccc54)cnc32)cc1 | 0 | -7 | 1 | -2 | -5 | -2
C=C1CCC[C@]2(C)C[C@H]3OC(=O)C(CNCCN(C)C)[C@H]3CC12 (some centres undefined) | · | -4 | 19 | 13 | -3 | ·
SMILES | Hsp70 activator | HKDC1 inh | HSF-1 act | HSF1 inh | HSP90 refold inh | Tb hexokinase
COc1ccc2cc3c(N)nn(C(=O)Cc4c[nH]c5ccccc45)c3nc2c1 | · | 3 | -65 | -54* | -4 | -32
CCOc1cc(/C=N/O)cc(Br)c1OCC | 0 | 0 | 8 | 5 | -4 | -6
CCCC(=O)Nc1ccc(Cl)c(NC(=O)c2ccc([N+](=O)[O-])cc2Cl)c1 | 0 | 0 | -73 | -64* | 0 | 1
COc1ccccc1NS(=O)(=O)c1cccc(C(=O)N/N=C(\C)c2cccnc2)c1 | · | -4 | · | · | · | ·
COCCN(CC(=O)Nc1cccc(C)c1C)C(=O)C1(c2ccc(Cl)cc2)CCC1 | · | 3 | · | · | · | ·
Cc1nc2ccccc2cc1OCc1ccc(Cl)cc1 | 0 | -3 | 59* | 37 | -1 | 0
COc1ccc(NC(=O)C2CCN(S(=O)(=O)c3cn(C)nc3C)CC2)cc1 | · | -2 | 18 | 1 | 6 | ·
CCCC(c1nnnn1C(C)(C)CC)N(Cc1ccco1)Cc1cc2ccc(OC)cc2[nH]c1=O (centres undefined) | 0 | 3 | 57* | 23 | 6 | -17
Cc1cc(C(=O)Nc2ccc(F)c(Cl)c2)on1 | · | 0 | 7 | -5 | -1 | ·
CCCCC1C(=O)CC[C@H]2[C@@H]1CC(=O)[C@@H]2C/C=C\CCCC(=O)O (some centres undefined) | 0 | 1 | 72* | 40 | -1 | 13
COc1ccc(-c2nc(C#N)c(NCCc3ccccc3)o2)cc1OC | 0 | 5 | 80* | 51 | 0 | -11
CCN1C(=O)[C@H]2[C@@H](c3ccc(-c4ccc(F)cc4)cc3)N3CCCC[C@@]3(C(=O)OC)[C@H]2C1=O | · | 1 | -5 | 6 | · | ·
C/C(CC(=O)Nc1ccc2c(c1)OCO2)=N\NC(=O)c1ccccc1N | · | -1 | 59* | 41 | -1 | -13
O=c1c2ccccc2nc(SCc2ccc([N+](=O)[O-])cc2)n1-c1ccc(Cl)cc1 | 0 | 0 | 12 | 4 | 1 | -5
COc1ccc(C(=O)O/N=C(\N)c2ccc(OC)c(OC)c2)cc1 | · | -3 | 66* | 24 | 4 | ·
CCOC(=O)Cn1c(CCC(=O)O)ccc1-c1ccc(F)cc1 | 0 | -3 | -82 | -77* | -2 | 14
CN1CCN(c2ccc(-c3cccc(NC(=O)COc4ccc(Cl)cc4Cl)c3)nn2)CC1 | · | · | -60 | -54* | · | ·
OC12CCCCC1C(c1ccc3c(c1)OCO3)N(Cc1ccccc1F)CC2 (centres undefined) | 0 | -5 | 57* | 28 | 2 | 16
O=C(O)c1cccc(S(=O)(=O)N2CCC(n3nnc4cc(C(F)(F)F)ccc43)CC2)c1 | · | -3 | 79* | 39 | -2 | ·
COc1cc(OC)cc(N(C(=O)c2ccco2)C(C(=O)NC2CCCC2)c2ccc(N3CCOCC3)cc2)c1 (centres undefined) | · | 6 | 21 | 7 | 3 | ·
CCN(CC)CCCN(C(=O)c1ccco1)c1nc(-c2ccc(C)cc2)cs1 | 0 | -3 | -76 | -69* | 3 | 4
COc1ccc(NC(=S)Nc2ccc(F)cc2)c(OC)c1 | 0 | -6 | -61 | -52* | 1 | 4
Clc1ccccc1CSc1nnc(-c2ccncc2)o1 | 0 | -4 | ? | 9 | -1 | -4
O=C1c2ccccc2S(=O)(=O)c2cc(N3CCc4ccccc4C3)ccc21 | · | · | 14 | 12 | · | ·
O=C(NC(=S)Nc1ncccn1)c1ccc(Cl)cc1Cl | 1 | -4 | 64* | 22 | -1 | -2

High-throughput results from PubChem.
